Experimental data taken from ChEMBL document CHEMBL1153179, “Optimization of orally bioavailable alkyl amine renin inhibitors” (Bioorg Med Chem Lett, 2010).
Each block holds one molecule with its values, some of them ahead of it. The source made the active and inactive calls. The rule behind the calls is not given here.

Assays:
Renin [1] = target: T1, Renin (Homo sapiens, UniProt P00797); assay: Inhibition of human recombinant renin assessed as decrease in plasma renin activity by competitive radioimmunoassay in presence of human plasma
T1 sequence (P00797 whole entry): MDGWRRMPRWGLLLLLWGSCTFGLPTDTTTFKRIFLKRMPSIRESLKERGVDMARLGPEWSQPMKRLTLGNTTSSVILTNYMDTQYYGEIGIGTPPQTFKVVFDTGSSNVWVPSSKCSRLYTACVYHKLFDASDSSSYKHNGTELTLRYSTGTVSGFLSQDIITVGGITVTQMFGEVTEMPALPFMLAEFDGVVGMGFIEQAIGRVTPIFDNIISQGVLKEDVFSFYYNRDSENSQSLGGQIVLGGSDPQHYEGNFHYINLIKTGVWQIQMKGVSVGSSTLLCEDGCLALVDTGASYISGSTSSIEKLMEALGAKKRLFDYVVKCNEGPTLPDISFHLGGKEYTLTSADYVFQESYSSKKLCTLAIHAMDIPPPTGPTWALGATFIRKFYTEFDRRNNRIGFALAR

Renin [2] = target: T1, Renin; assay: Inhibition of trypsin-activated human recombinant renin
[3] = Half life in cynomolgus monkey at 2 mg/kg, po; assay type: ADME, organism-based, Macaca fascicularis; set-up: dose 2 mg/kg, route oral; conditions: in vivo
[4] = AUC (0 to t) in cynomolgus monkey at 2 mg/kg, po; assay type: ADME, organism-based, Macaca fascicularis; set-up: dose 2 mg/kg, route oral; conditions: plasma
[5] = Clearance in cynomolgus monkey at 1 mg/kg, iv; assay type: ADME, organism-based, Macaca fascicularis; set-up: dose 1 mg/kg, route intravenous; conditions: in vivo
[6] = Half life in rat at 10 mg/kg, po; assay type: ADME, organism-based; set-up: dose 10 mg/kg, route oral; conditions: in vivo
[7] = (§1) AUC (0 to t) in rat at 10 mg/kg, po; assay type: ADME, organism-based, Plasma; set-up: dose 10 mg/kg, route oral; conditions: plasma
[8] = Cmax in cynomolgus monkey at 2 mg/kg, po; assay type: ADME, organism-based, Macaca fascicularis; set-up: dose 2 mg/kg, route oral; conditions: in vivo
Rattus norvegicus [9] = assay: Reduction in mean blood pressure in double transgenic rat model of hypertension at 10 mg/kg, po after 24 hrs; assay type: functional, organism-based; set-up: dose 10 mg/kg
Procedure, shortened: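 Double transgenic rats expressing human renin and human angiotensinogen (dTGR) given a single 10 mg/kg oral dose; mean arterial pressure followed over 24 h against vehicle-treated animals, with statistical significance assessed.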

[10] = Oral bioavailability in cynomolgus monkey at 2 mg/kg; assay type: ADME, organism-based, Macaca fascicularis; conditions: in vivo
[11] = Tmax in cynomolgus monkey at 2 mg/kg, po; assay type: ADME, organism-based, Macaca fascicularis; set-up: dose 2 mg/kg, route oral; conditions: in vivo
[12] = Cmax in rat at 10 mg/kg, po; assay type: ADME, organism-based; set-up: dose 10 mg/kg, route oral; conditions: in vivo
[13] = Tmax in rat at 10 mg/kg, po; assay type: ADME, organism-based; set-up: dose 10 mg/kg, route oral; conditions: in vivo
[14] = (§2) Oral bioavailability in rat at 10 mg/kg; assay type: ADME, organism-based; conditions: in vivo
[15] = Clearance in rat at 2 mg/kg, iv; assay type: ADME, organism-based; set-up: dose 2 mg/kg, route intravenous; conditions: in vivo
[16] = Volume of distribution at steady state in rat at 10 mg/kg, po or 2 mg/kg, iv; assay type: ADME, organism-based; conditions: in vivo, read-out: Vdss
[17] = Volume of distribution at steady state in cynomolgus monkey at 1 mg/kg, iv or 2 mg/kg, po; assay type: ADME, organism-based, Macaca fascicularis; conditions: in vivo, read-out: VDss
[18] = AUC (0 to 32 hrs) in cynomolgus monkey at 2 mg/kg, po; assay type: ADME, organism-based, Macaca fascicularis; set-up: time < 32 hr, dose 2 mg/kg, route oral; conditions: plasma
Rattus norvegicus [19] = assay: as §2; assay type: ADME, organism-based; conditions: in vivo
Rattus norvegicus [20] = assay: as §1; assay type: ADME, organism-based, Plasma; set-up: dose 10 mg/kg, route oral; conditions: in vivo

Structure (SMILES): CCNC[C@H](CC1CCCCC1)NC(=O)N1CCC[C@@H]([C@@H](OCCNC(=O)OC)c2cccc(Cl)c2)C1
IC50 (Renin [1]): 7.7 nM | IC50 (Renin [2]): 0.87 nM

Structure (SMILES): CNC[C@H](CC1CCCCC1)NC(=O)N1CCC[C@@H]([C@@](O)(CCCNC(=O)N(C)C)c2cccc(Cl)c2)C1
IC50 (Renin [2]): 2260 nM

Structure (SMILES): COCCCOc1cc(C[C@@H](C[C@H](N)[C@@H](O)C[C@H](C(=O)NCC(C)(C)C(N)=O)C(C)C)C(C)C)ccc1OC
half-life [3]: 9.8 h | AUC(0-t) [4]: 154 ng·h/mL | clearance [5]: 2.5 mL/min/kg | half-life [6]: 13.5 h | AUC(0-t) [7]: 21 ng·h/mL | Cmax [8]: 29.5 ng/mL | Activity (Rattus norvegicus [9]): Active | bioavailability [10]: 1.4% | Tmax [11]: 1.3 h

Structure (SMILES): CNC[C@H](CC1CCCCC1)NC(=O)N1CCC[C@@H]([C@@](O)(CCCNC(=O)C2CC2)c2cccc(Cl)c2)C1
IC50 (Renin [1]): 79 nM | IC50 (Renin [2]): 17 nM

Structure (SMILES): CNC[C@H](CC1CCCCC1)NC(=O)N1CCC[C@@H]([C@@](O)(CCCNC(=O)OC)c2cccc(Cl)c2)C1
Cmax [12]: 5 ng/mL | Tmax [13]: 0.9 h | IC50 (Renin [1]): 3.7 nM | IC50 (Renin [2]): 0.18 nM | half-life [6]: 1.8 h | bioavailability [14]: 0.3% | AUC(0-t) [7]: 10 ng·h/mL | clearance [15]: 34 mL/min/kg | Vd [16]: 29 L/kg

Structure (SMILES): COC(=O)NCCO[C@@H](c1cccc(F)c1)[C@@H]1CCCN(C(=O)N[C@H](CN)CC2CCCCC2)C1
IC50 (Renin [1]): 3.3 nM | IC50 (Renin [2]): 0.58 nM

Structure (SMILES): CCOCCCO[C@@H](c1ccccc1)[C@@H]1CCCN(C(=O)N[C@H](CNC)CC2CCCCC2)C1
half-life [6]: 5.9 h | AUC(0-t) [7]: 832 ng·h/mL

Structure (SMILES): CNC[C@H](CC1CCCCC1)NC(=O)N1CCC[C@@H]([C@@](O)(CCCCOC)c2cccc(Cl)c2)C1
half-life [3]: 15 h | clearance [5]: 5.2 mL/min/kg | Vd [17]: 6.1 L/kg | AUC(0-t) [7]: 472 ng·h/mL | Cmax [8]: 116 ng/mL | AUC(0-t) at 32 h [18]: 615 ng·h/mL | bioavailability [10]: 16% | Tmax [11]: 2.7 h

Structure (SMILES): CNC[C@H](CC1CCCCC1)NC(=O)N1CCC[C@@H]([C@@H](OCCNC(=O)OC)c2cccc(Cl)c2F)C1
IC50 (Renin [1]): 3.4 nM | IC50 (Renin [2]): 0.61 nM

Further molecules by falling IC50 (Renin [2]), results first:

IC50 (Renin [1]): 297 nM | IC50 (Renin [2]): 46 nM
Structure (SMILES): CNC[C@H](CC1CCCCC1)NC(=O)N1CCC[C@@H]([C@@](O)(CCCNS(N)(=O)=O)c2cccc(Cl)c2)C1

IC50 (Renin [1]): 170 nM | IC50 (Renin [2]): 14 nM
Structure (SMILES): CCOC(=O)NCCC[C@@](O)(c1cccc(Cl)c1)[C@@H]1CCCN(C(=O)N[C@H](CNC)CC2CCCCC2)C1

IC50 (Renin [1]): 6.2 nM | IC50 (Renin [2]): 1.7 nM
Structure (SMILES): CNC[C@H](CC1CCCCC1)NC(=O)N1CCC[C@@H]([C@@H](OCCNC(=O)OC)c2cccc(F)c2F)C1

IC50 (Renin [1]): 21 nM | IC50 (Renin [2]): 1.5 nM
Structure (SMILES): CCC(=O)NCCC[C@@](O)(c1cccc(Cl)c1)[C@@H]1CCCN(C(=O)N[C@H](CNC)CC2CCCCC2)C1

Cmax [12]: 54 ng/mL | Tmax [13]: 4 h | IC50 (Renin [1]): 1.5 nM | IC50 (Renin [2]): 0.52 nM | half-life [6]: 7.2 h | F (Rattus norvegicus [19]): 13.1% | AUC (Rattus norvegicus [20]): 166 ng·h/mL | Vd [16]: 38 L/kg
Structure (SMILES): CNC[C@H](CC1CCCCC1)NC(=O)N1CCC[C@@H]([C@@H](OCCNC(=O)OC)c2cc(F)cc(Cl)c2)C1
